Measurements as given in article PMC2872052 (Peptides, 2010).
Where a SMILES comes first, the peptide text is derived from it. [ ]: non-standard residue; d: D form.

Molecular target: wild type rat secretin receptor (Rattus norvegicus, UniProt P23811)
Experiment: cAMP responses in secretin receptor-bearing CHO-SecR cells
Type: cell-based
Details: for agonist (biological) activity at the secretin receptor, in words: cAMP responses in CHO-SecR cells, relative to maximal response to secretin
Method in brief: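 CHO cells stably expressing wild-type rat secretin receptor, grown 48 h at ~8,000 cells/well, washed twice in PBS, then stimulated 30 min at 37 °C with increasing test-compound concentrations in Krebs-Ringers/HEPES pH 7.4 with 0.2% BSA, 0.1% bacitracin and 1 mM IBMX. Lysis in 6% ice-cold perchloric acid, neutralised to pH 6, cAMP by LANCE. Normalised to maximal secretin response; three experiments in duplicate.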

Chain of wild type rat secretin receptor (P23811 26-449): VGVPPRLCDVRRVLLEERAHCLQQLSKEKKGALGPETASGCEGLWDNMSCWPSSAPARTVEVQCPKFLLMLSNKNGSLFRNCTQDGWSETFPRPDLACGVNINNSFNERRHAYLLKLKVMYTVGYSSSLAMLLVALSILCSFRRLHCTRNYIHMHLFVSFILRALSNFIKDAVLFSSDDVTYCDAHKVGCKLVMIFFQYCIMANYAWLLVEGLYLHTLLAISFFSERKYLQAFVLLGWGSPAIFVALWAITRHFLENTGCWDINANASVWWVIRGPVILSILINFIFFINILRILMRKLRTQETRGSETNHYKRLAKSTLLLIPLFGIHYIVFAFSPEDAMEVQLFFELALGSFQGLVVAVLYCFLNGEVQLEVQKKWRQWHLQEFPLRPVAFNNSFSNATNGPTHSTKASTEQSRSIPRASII

SMILES	EC50 [µM]	agonist (biological) activity at the secretin receptor, in words
O=C(O)C[C@@H]1NC(=O)[C@H](Cc2c[nH]c3ccccc23)NC(=O)[C@H](CC(=O)O)NC(=O)[C@H](Cc2c[nH]c3ccccc23)NC(=O)[C@@H](CC(=O)O)NC(=O)[C@H](Cc2c[nH]c3ccccc23)NC1=O [c[WDWDWd]] (cyclo(DWDW[dD]W))	11.7 ± 3	–
C[C@@H]1NC(=O)[C@H](C)NC(=O)[C@@H](C)NC(=O)[C@H](C)NC(=O)[C@H](CC(=O)O)NC(=O)[C@H](Cc2c[nH]c3ccccc23)NC1=O [c[AAWDAa]] (cyclo(AAWDA[dA]))	23 ± 5.3	full agonist activity
C[C@@H]1NC(=O)[C@H](C)NC(=O)[C@H](CC(=O)O)NC(=O)[C@H](Cc2c[nH]c3ccccc23)NC(=O)[C@H](C)NC(=O)[C@@H](C)NC1=O [c[AWDAAa]] (cyclo(AA[dA]AWD))	21 ± 4.2	full agonist activity
